Results collected from several papers.
Each line is one published result; the experiments were not run side by side.
PIK3CA M1043I: Phosphatidylinositol 4,5-bisphosphate 3-kinase catalytic subunit alpha isoform (PIK3CA, Homo sapiens, UniProt P42336, M1043I)
PIK3CA: Phosphatidylinositol 4,5-bisphosphate 3-kinase catalytic subunit alpha isoform (PIK3CA, Homo sapiens, UniProt P42336)
PIK3CA H1047Y: Phosphatidylinositol 4,5-bisphosphate 3-kinase catalytic subunit alpha isoform (PIK3CA, Homo sapiens, UniProt P42336, H1047Y)
PIK3CA H1047L: Phosphatidylinositol 4,5-bisphosphate 3-kinase catalytic subunit alpha isoform (PIK3CA, Homo sapiens, UniProt P42336, H1047L)
PIK3CA C420R: Phosphatidylinositol 4,5-bisphosphate 3-kinase catalytic subunit alpha isoform (PIK3CA, Homo sapiens, UniProt P42336, C420R)
PIK3CA I800L: Phosphatidylinositol 4,5-bisphosphate 3-kinase catalytic subunit alpha isoform (PIK3CA, Homo sapiens, UniProt P42336, I800L)

O=C(c1ccc(Nc2ncc(Cl)c(-c3cc4ccccc4s3)n2)cc1)N1CCC(N2CCCC2)CC1
remaining binding (PIK3CA M1043I; binding, competition with immobilised ligand; 1 µM): 62%

CN1CC[C@H](c2c(O)cc(O)c3c(=O)cc(-c4ccccc4Cl)oc23)[C@H](O)C1
remaining binding (PIK3CA; cell-free assay, competition with immobilised ligand; 10 µM): 97%

COc1ccnn2ncc(-c3ccnc(N(C)C)n3)c12
remaining binding (PIK3CA H1047Y; binding; 1 µM): 94%

O=C(NCCCC1CCCCC1)c1ccc(CNC(=O)c2cnn(-c3ccccc3)c2C(F)(F)F)cc1
remaining binding (PIK3CA H1047L; cell-free assay, competition with immobilised ligand; 0.1 µM): 86%

O=C(NCCCN1CCOCC1)c1ccc(Nc2ncc(Cl)c(-c3ccc(Cl)s3)n2)cc1
remaining binding (PIK3CA; binding, competition with immobilised ligand; 1 µM): 100%

C[C@@H](c1ccc(-n2cnc3c(N)ncnc32)cc1)N1CCc2nn(C)c(Cc3ccccc3)c2C1=O
remaining binding (PIK3CA C420R; binding, competition with immobilised ligand; 0.1 µM): 98%

O=C(Nc1cccnn1)N1CC(C/C=C/c2cncc(Oc3ccc(C(F)(F)F)cn3)n2)C1
remaining binding (PIK3CA C420R; cell-free assay, competition with immobilised ligand; 1 µM): 66%

O=C(NCC1CCOCC1)c1n[nH]cc1NC(=O)c1c(F)cccc1F
remaining binding (PIK3CA C420R; binding, competition with immobilised ligand; 1 µM): 100%

CC1CCCN1c1nccc(-c2cnn3ncccc23)n1 (stereo not drawn)
remaining binding (PIK3CA M1043I; binding; 1 µM): 100%

COc1cnc(Nc2cccc(S(N)(=O)=O)c2)nc1N1CCN(c2ccccc2)CC1
remaining binding (PIK3CA M1043I; binding, competition with immobilised ligand; 1 µM): 79%

O=C(c1ccc(Nc2ncc(Cl)c(-c3ccc(Cl)s3)n2)cc1)N1CCC(N2CCCC2)CC1
remaining binding (PIK3CA M1043I; binding, competition with immobilised ligand; 1 µM): 100%

N[C@H]1CCN(c2nccc(-c3cnn4ncccc34)n2)C1
remaining binding (PIK3CA H1047L; binding; 1 µM): 75%

Cc1c[nH]c2nccc(Oc3c(F)cc(Nc4cc(Cl)nc(N)n4)cc3F)c12
remaining binding (Phosphatidylinositol 4,5-bisphosphate 3-kinase catalytic subunit alpha isoform (PIK3CA, Homo sapiens, UniProt P42336, E545A); cell-free assay, competition with immobilised ligand; 0.1 µM): 88%

CN(c1nccc(-c2cnn3ncccc23)n1)C1CC1
remaining binding (Phosphatidylinositol 4,5-bisphosphate 3-kinase catalytic subunit alpha isoform (PIK3CA, Homo sapiens, UniProt P42336, E545K); binding; 1 µM): 100%

CO[C@@H](C)c1c(Nc2ccc([C@H](N(C)C(=O)C3CCS(=O)(=O)CC3)C(F)(F)F)cc2)cnc2cc(Cl)nn12
remaining binding (PIK3CA C420R; cell-free assay, competition with immobilised ligand; 1 µM): 93%

c1cncc(-c2cccc(Nc3nccc(NC4CCCCC4)n3)c2)c1
remaining binding (PIK3CA I800L; binding, competition with immobilised ligand; 10 µM): 77%

CNC(=O)[C@@H]1CC[C@@H](n2c(-c3ccc4cnccc4c3)nc3ccc(C(=O)NCc4cccc(C(N)=O)c4)cc32)C1
remaining binding (PIK3CA I800L; binding, competition with immobilised ligand; 1 µM): 85%

Cc1cnn2ncc(-c3ccnc(N(C)C)n3)c2c1
remaining binding (PIK3CA H1047L; binding; 1 µM): 77%

Cn1nc(C(F)(F)F)cc1-c1cnc(N2CCc3cc(S(=O)(=O)Nc4c(F)cc(Cl)cc4F)cc(N4CCCC4=O)c32)nc1
remaining binding (PIK3CA H1047L; cell-free assay, competition with immobilised ligand; 1 µM): 94%

Nc1ncc2c(n1)-c1c([nH]c3ccc(C#CC4CC4)cc13)CCCC2
remaining binding (PIK3CA H1047Y; binding, competition with immobilised ligand; 1 µM): 75%

Cc1noc([C@H]2C[C@@H](c3ccc(C(F)(F)F)cc3)CN(C(=O)N3CCS(=O)(=O)C3)C2)n1
remaining binding (PIK3CA M1043I; cell-free assay, competition with immobilised ligand; 1 µM): 100%

CN1CCN(c2ccc(Nc3nccc(-c4cccc([N+](=O)[O-])c4)n3)cc2C(F)(F)F)CC1
remaining binding (PIK3CA H1047L; binding; 10 µM): 4.8%

CN(C)C(=O)Cn1cc(-c2nc([C@@](C)(c3ccc(-c4cnc(N)nc4)cc3)C3CC3)no2)cn1
remaining binding (PIK3CA H1047Y; cell-free assay, competition with immobilised ligand; 1 µM): 87%

C[C@@H]1CCN(c2nccc(-c3cnn4ncccc34)n2)C1
remaining binding (PIK3CA H1047Y; binding; 1 µM): 93%
